Laboratory results: ChEMBL document CHEMBL1123083, “Synthesis and antiherpetic activity of (S)-, (R)-, and (+/-)-9-[(2,3-dihydroxy-1-propoxy)methyl]guanine, linear isomers of 2'-nor-2'-deoxyguanosine” (J Med Chem, 1985)
Values after ≈ are worked out from the molar mass of the structure shown.

Columns and labels:
Human alphaherpesvirus 1 [1] = experiment: Efficacy was evaluated against Oraficial HSV-1 infection in mice with lesions administered orally at dose 3.1 mg/kg per day; Total mice tested 10; format: ADME, organism-based; parameters: route oral; details: mouse, in vivo, po
Outline: (§1)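 HSV-1 strain S inoculated in the orofacial area of mice as previously described. Half-daily doses given by gavage 8 h apart, starting 3 h after infection, for 7 days. On day 7 after infection, mice with lesions per group and average lesion score were recorded (95% confidence interval). Significance was judged against placebo-treated infected mice (p < 0.05).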

Human alphaherpesvirus 1 [2] = experiment: Efficacy was evaluated against Oraficial HSV-1 infection in mice with lesions administered orally at a dose 50 mg/kg per day; Total mice tested 10; format: organism-based; parameters: route oral; details: mouse, in vivo, po; outline: as §1
Human alphaherpesvirus 1 [3] = experiment: In vitro anti viral activity tested against HSV-1(Schooler) virus on Rabbit kidney cell cultures; 1-3; format: functional; details: Human alphaherpesvirus 1, kidney; read-out: ED50 (the source's name)
Outline: (§2)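 Confluent primary rabbit kidney monolayers were preincubated with serial drug dilutions in EMEM with 2% fetal calf serum and neomycin. They were then challenged with about 10 TCID50 of HSV-1 Schooler and incubated at 37 °C. Cytopathology was scored on day 5.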

Human alphaherpesvirus 1 [4] = experiment: Efficacy was evaluated against Oraficial HSV-1 infection in mice with lesions administered orally at a dose 12.5 mg/kg per day; Total mice tested 10; format: organism-based; parameters: route oral; details: mouse, in vivo, po; outline: as §1
Human alphaherpesvirus 1 [5] = experiment: Efficacy was evaluated against Systemic HSV-1 infection in mice at a daily dose of 3.1 mg/kg administered orally.; format: ADME, organism-based; parameters: dose 3.1 mg/kg; details: mouse, in vivo, po
Outline: (§3)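 Mixed-sex ICR/Ha mice (10–20 g) were infected intraperitoneally with 50–100 LD50 of HSV-1 Schooler. Oral dosing of 0.1 mL twice daily for 7 days began immediately after infection. Groups were of about 10 mice. Deaths were recorded daily for 15 days, giving survivors/total and mean survival time with 95% CI. Significance was judged against placebo-treated infected mice using transformed survival times.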

Human alphaherpesvirus 2 [6] = experiment: In vitro anti viral activity tested against HSV-2(Curtis) virus on Rabbit kidney cell cultures; 1-3; format: functional; details: Human alphaherpesvirus 2, kidney; read-out: ED50 (the source's name)
Outline: as §2, with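 “Schooler or HSV-2 Curtis” for “Schooler”, “5. ED50 is the concentration preventing cytopathology in half of the infected cultures.” for “5.”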

Human alphaherpesvirus 1 [7] = experiment: Efficacy was evaluated against Systemic HSV-1 infection in mice at a daily dose of 3.1 mg/kg administered orally; Total mice tested 10; format: ADME, organism-based; parameters: dose 3.1 mg/kg; details: mouse, in vivo, po; outline: as §3
Human alphaherpesvirus 1 [8] = experiment: Efficacy was evaluated against Oraficial HSV-1 infection in mice with lesions administered orally at a dose 12.5 mg/kg per day.; format: ADME, organism-based; parameters: route oral; details: mouse, in vivo, po; outline: as §1
Human alphaherpesvirus 1 [9] = experiment: Efficacy was evaluated against Oraficial HSV-1 infection in mice with lesions administered orally at a dose 50 mg/kg per day.; format: ADME, organism-based; parameters: route oral; details: mouse, in vivo, po; outline: as §1
Human alphaherpesvirus 1 [10] = experiment: Efficacy was evaluated against Systemic HSV-1 infection in mice at a daily dose of 12.5 mg/kg administered orally; Total mice tested 10; format: ADME, organism-based; parameters: dose 12.5 mg/kg; details: mouse, in vivo, po; outline: as §3
Human alphaherpesvirus 1 [11] = experiment: Efficacy was evaluated against Systemic HSV-1 infection in mice at a daily dose of 12.5 mg/kg administered orally.; format: ADME, organism-based; parameters: dose 12.5 mg/kg; details: mouse, in vivo, po; outline: as §3
[12] = tested on: DNA polymerase (Homo sapiens); experiment: Evaluated for DNA polymerase inhibition activity against HeLa cells.
Human alphaherpesvirus 1 [13] = experiment: Evaluated for DNA polymerase inhibition activity against herpes simplex virus-1 (HSV-1); format: functional
Outline: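 Step II mixture supplied the phosphorylated test material. Step I: compound with HSV-1 thymidine kinase, 4 h, 37 °C. Step II: then HSV-1-infected HeLa crude extract plus GMP kinase, overnight, 30 °C. A 20 μL sample went to a 1 h, 37 °C DNA polymerase assay at pH 8 with activated salmon sperm DNA, 0.05 mM each dNTP ([³H]dTTP) and infected HeLa extract. (NH₄)₂SO₄ 0.1 M was present for the viral enzyme and omitted for the cellular polymerases. Read-out: TCA-precipitable radioactivity.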

Human alphaherpesvirus 1 [14] = experiment: Efficacy was evaluated against Systemic HSV-1 infection in mice at a daily dose of 50 mg/kg administered orally.; format: ADME, organism-based; parameters: dose 50 mg/kg; details: mouse, in vivo, po; outline: as §3
Human alphaherpesvirus 1 [15] = experiment: Efficacy was evaluated against Oraficial HSV-1 infection in mice with lesions administered orally at a dose 3.1 mg/kg per day.; format: ADME, organism-based; parameters: route oral; details: mouse, in vivo, po; outline: as §1
Human betaherpesvirus 5 [16] = experiment: In vitro anti viral activity tested against HCMV(AD169) virus on MRC-5 cell monolayers; 20-25; format: functional; details: Human betaherpesvirus 5, MRC5; read-out: ED50 (the source's name)
Outline: (§4)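 MRC-5 monolayers were infected with HCMV AD169 for 1 h at 37 °C. Compound diluted in maintenance medium was then added and incubation continued for 7 days at 37 °C. Monolayers were stained and plaques counted. ED50 is the concentration reducing plaque number by 50%.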

Human alphaherpesvirus 1 [17] = experiment: Efficacy was evaluated against Systemic HSV-1 infection in mice at a daily dose of 50 mg/kg administered orally; Total mice tested 10; format: organism-based; parameters: dose 50 mg/kg; details: mouse, in vivo, po; outline: as §3
Human alphaherpesvirus 1 [18] = experiment: Efficacy was evaluated against Systemic HSV-1 infection in mice at a daily dose of 0.8 mg/kg administered subcutaneously.; format: ADME, organism-based; parameters: dose 0.8 mg/kg, route subcutaneous; details: mouse, in vivo, sc
Outline: (§5)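 ICR/Ha mice (10–20 g, mixed sex) were infected intraperitoneally with 50–100 LD50 of HSV-1 Schooler. Subcutaneous dosing of 0.1 mL twice daily for 4 days started immediately after infection. Groups were of about 10 mice. Survival was recorded daily for 15 days and reported as survivors/total and mean survival time (95% CI). Transformed survival times were compared with placebo-treated infected mice (p < 0.05).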

Human betaherpesvirus 5 [19] = experiment: In vitro anti viral activity tested against HCMV(AD169) virus on MRC-5 cell monolayers; 0.4-1.6; format: functional; details: Human betaherpesvirus 5, MRC5; read-out: ED50 (the source's name); outline: as §4
Human alphaherpesvirus 1 [20] = experiment: Efficacy was evaluated against Systemic HSV-1 infection in mice at a daily dose of 0.8 mg/kg administered subcutaneously; Tested mice 10; format: organism-based; parameters: dose 0.8 mg/kg, route subcutaneous; details: mouse, in vivo, sc; outline: as §5
Human alphaherpesvirus 1 [21] = experiment: Efficacy was evaluated against Systemic HSV-1 infection in mice at a daily dose of 12.5 mg/kg administered subcutaneously; Tested mice 10; format: organism-based; parameters: dose 12.5 mg/kg, route subcutaneous; details: mouse, in vivo, sc; outline: as §5
Mus musculus = experiment: Efficacy was evaluated against Systemic HSV-1 infection in mice at a daily dose of 12.5 mg/kg administered subcutaneously.; format: ADME, organism-based; parameters: dose 12.5 mg/kg, route subcutaneous; details: in vivo, sc; outline: as §5
Human alphaherpesvirus 1 [22] = experiment: Efficacy was evaluated against Systemic HSV-1 infection in mice at a daily dose of 3.1 mg/kg administered subcutaneously.; format: ADME, organism-based; parameters: dose 3.1 mg/kg, route subcutaneous; details: mouse, in vivo, sc; outline: as §5
Human alphaherpesvirus 3 = experiment: In vitro anti viral activity tested against VZV(KMcC) virus on MRC-5 cell monolayers; 1-2; format: functional; details: Human alphaherpesvirus 3, MRC5; read-out: ED50 (the source's name)
Human alphaherpesvirus 1 [23] = experiment: Efficacy was evaluated against Systemic HSV-1 infection in mice at a daily dose of 3.1 mg/kg administered subcutaneously; Tested mice 10; format: ADME, organism-based; parameters: dose 3.1 mg/kg, route subcutaneous; details: mouse, in vivo, sc; outline: as §5
Human alphaherpesvirus 2 [24] = experiment: In vitro anti viral activity tested against HSV-2(Curtis) virus on Rabbit kidney cell cultures; 3-6; format: functional; details: Human alphaherpesvirus 2, kidney; read-out: ED50 (the source's name)
Outline: as §2, with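 “Schooler or HSV-2 Curtis” for “Schooler”, “5. ED50 is the concentration preventing cytopathology in half of the infected cultures.” for “5.”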

Nc1nc2c(ncn2COCCO)c(=O)[nH]1 [ACYCLOVIR]
Mice with lesions (Human alphaherpesvirus 1 [1]): 10
Mice with lesions (Human alphaherpesvirus 1 [2]): 6
EC50 (Human alphaherpesvirus 1 [3]): 1 µg/mL (≈ 4.44 µM)
Mice with lesions (Human alphaherpesvirus 1 [4]): 8
Average survival (Human alphaherpesvirus 1 [5]): 6.5 days
EC50 (Human alphaherpesvirus 2 [6]): 1 µg/mL (≈ 4.44 µM)
Survivors (Human alphaherpesvirus 1 [7]): 0
Average lesion score (Human alphaherpesvirus 1 [8]): 2.95
Average lesion score (Human alphaherpesvirus 1 [9]): 1.45
Survivors (Human alphaherpesvirus 1 [10]): 1
Average survival (Human alphaherpesvirus 1 [11]): 7.6 days
Inhibition [12]: 34%
Inhibition (Human alphaherpesvirus 1 [13]): 85%
Average survival (Human alphaherpesvirus 1 [14]): 8.7 days
Average lesion score (Human alphaherpesvirus 1 [15]): 3.75
EC50 (Human betaherpesvirus 5 [16]): 20 µg/mL (≈ 88.8 µM)
Survivors (Human alphaherpesvirus 1 [17]): 2

Nc1nc2c(ncn2COC(CO)CO)c(=O)[nH]1 [GANCICLOVIR]
Average survival (Human alphaherpesvirus 1 [18]): 9.8 days
EC50 (Human betaherpesvirus 5 [19]): 0.4 µg/mL (≈ 1.57 µM)
EC50 (Human alphaherpesvirus 1 [3]): 1 µg/mL (≈ 3.92 µM)
Survivors (Human alphaherpesvirus 1 [20]): 3
Survivors (Human alphaherpesvirus 1 [21]): 7
Inhibition [12]: 13%
Average survival (Mus musculus): 14.6 days
Inhibition (Human alphaherpesvirus 1 [13]): 55%
Average survival (Human alphaherpesvirus 1 [22]): 12.6 days
EC50 (Human alphaherpesvirus 3): 1 µg/mL (≈ 3.92 µM)
Survivors (Human alphaherpesvirus 1 [23]): 5
EC50 (Human alphaherpesvirus 2 [24]): 3 µg/mL (≈ 11.8 µM)
